Data as given in ChEMBL document CHEMBL1155659, “Chemistry of sponges. 19. Novel bioactive metabolites from Hamigera tarangaensis” (J Nat Prod, 2000).
Active and inactive are the calls of the source. No cut-off for these calls is given here.

Key:
Bacillus subtilis [1] = assay: Antibacterial activity against Bacillus subtilis at 150 ug; format: functional; conditions: read-out: IZ
Candida albicans = assay: Antifungal activity against Candida albicans; format: functional, organism-based
Bacillus subtilis [2] = assay: Antibacterial activity against Bacillus subtilis at 96 ug; format: functional; conditions: read-out: IZ
Bacillus subtilis [3] = assay: Antibacterial activity against Bacillus subtilis at 156 ug; format: functional; conditions: read-out: IZ
Escherichia coli = assay: Antibacterial activity against Escherichia coli; format: functional, organism-based
Herpesviridae sp. = assay: Antiviral activity against Herpesvirus; format: functional
How it was run: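 Disk-based antiviral test, sample loaded at 132 μg per disk onto herpes-virus-infected cell wells; read-out is percent virus inhibition, with cytotoxicity scored across the whole well.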

P388 = assay: Cytotoxicity against mouse P388 cells; format: functional, cell-based
Enterovirus C = assay: Antiviral activity against Poliovirus; format: functional
How it was run: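 Disk assay at 132 μg per disk, scored as percent virus inhibition, with cytotoxicity assessed across the whole well.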

[4] = test system: Trichophyton mentagrophytes; assay: Antifungal activity against Trichophyton mentagrophytes; format: functional, organism-based
Bacillus subtilis [5] = assay: Antibacterial activity against Bacillus subtilis; format: functional, organism-based

SMILES	zone of inhibition at 150 µg/disc (Bacillus subtilis [1])	Activity (Candida albicans)	zone of inhibition at 96 µg/disc (Bacillus subtilis [2])	zone of inhibition at 156 µg/disc (Bacillus subtilis [3])	Activity (Escherichia coli)	Activity (Herpesviridae sp.)	IC50 (P388)	Activity (Enterovirus C)	Activity [4]	Activity (Bacillus subtilis [5])	inhibition (INH) (Herpesviridae sp.)	inhibition (INH) (Enterovirus C)
Cc1cc2c3c(c1Br)O[C@H](C)N=C3C(=O)C[C@]1(C)CC[C@H](C(C)C)[C@H]21 [HAMIGERAN D]	3 mm	inactive	3 mm	3 mm	inactive	inactive	8 µM	inactive				
Cc1c(Br)c(O)c2c(c1Br)[C@H]1[C@@H](C(C)C)CC[C@@]1(C)C(=O)C2=O [4-BROMOHAMIGERAN B]		inactive			inactive	inactive	13.9 µM	inactive	inactive			
CC(=O)O[C@H]1C(=O)C(=O)c2c(cc(C)c(Br)c2O)[C@H]2[C@@H](C(C)C)CC[C@@]12C [HAMIGERAN C]	3 mm	inactive	3 mm	3 mm	inactive	inactive	16 µM	inactive				
COC(=O)[C@]1(O)C(=O)c2c(cc(C)c(Br)c2O)[C@H]2[C@@H](C(C)C)CC[C@]21C		inactive			inactive	inactive		inactive	inactive	inactive		
CCOC(=O)c1c([C@H]2[C@@H](C(C)C)CC[C@@]2(C)C(=O)OCC)cc(C)c(Br)c1OCC [TRYETHYLHAMIGERAN E]		inactive			inactive	inactive	54.2 µM	inactive	inactive	inactive		
Cc1cc([C@H]2[C@@H](C(C)C)CC[C@@]2(C)CC(=O)O)c2c(c1Br)O[C@H](C)NC2=O	3 mm	inactive	3 mm	3 mm	inactive	inactive	74.2 µM	inactive	inactive			
COC(=O)[C@]1(O)C(=O)c2c(O)cc(C)cc2[C@H]2[C@@H](C(C)C)CC[C@]21C		inactive			inactive	inactive		inactive	inactive			
Cc1cc2c(c(O)c1Br)C(=O)C(=O)[C@]1(C)CC[C@H](C(C)C)[C@H]21 [HAMIGERAN B]		inactive			inactive						100%	100%
